# From PubChem
# CHO parental Ca: ATP-evoked calcium signal inhibitors, parental CHO, primary screen, counter-screen for OX1R antagonist project, cell-based, fluorescence, Fluo-8 calcium dye; AID 463079, 2010; inhibition, % at 5.6 µM; parental CHO-K1, ATP-induced calcium, Fluo-8 fluorescence; 330,000 compounds, 0.63% hits;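 active means inhibition above that plate's mean sample inhibition plus 3 SD, cut at about 26% in these data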;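 further: 0% = ATP-challenged DMSO wells and 100% = DMSO wells without ATP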
#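 Test system: untransfected parental CHO cell line. Compound: one dose, 5.6 µM nominal. Detection: intracellular calcium via Fluo-8 no-wash fluorescent dye. Measure: % inhibition. Benchmarks: ATP-challenged DMSO wells low, unchallenged DMSO wells high.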
# OX1R antag-1: OX1R (HCRTR1) antagonists, primary screen, fluorescence, CHO/OX1R cells, Fluo-8 calcium, orexin A; Fluo-8 calcium fluorescence; inhibition, % at 5 µM; 330,000 compounds, 0.43% hits; AID 434989, 2010;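 active means inhibition above its plate's threshold, mean inhibition of all tested compounds on the plate plus 3 SD, cut at about 37% in these data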;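 further: 0% = orexin A challenge wells and 100% = SB-334867-A antagonist wells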
# OX1R antag-2: antagonists of human orexin 1 receptor (OX1R); OX1R-expressing cells, FRET antagonist read-out; inhibition, % at 6.6 µM; 330,000 compounds, 1.8% hits; in the data active means inhibition mostly above about 38%, no sharp cut-off; inactive means mostly below about 40%;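 further: 0% = agonist challenge alone and 100% = reference antagonist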
# TAAR1 antagonist: human TAAR1 antagonists, primary screen, Fluo-8 calcium fluorescence, CHO RD-HGA16 cells; antagonist; AID 624466, 2012; 360,000 compounds, 1.5% hits; inhibition, % at 3 µM;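 active means inhibition above a per-plate cutoff, the mean inhibition of test compounds on that plate plus 3 SD, cut at about 49% in these data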;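 further: 0% = DMSO plus EC80 beta-PEA response and 100% = DMSO alone without agonist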
# Target sequence (Q96RJ0 whole entry, looked up): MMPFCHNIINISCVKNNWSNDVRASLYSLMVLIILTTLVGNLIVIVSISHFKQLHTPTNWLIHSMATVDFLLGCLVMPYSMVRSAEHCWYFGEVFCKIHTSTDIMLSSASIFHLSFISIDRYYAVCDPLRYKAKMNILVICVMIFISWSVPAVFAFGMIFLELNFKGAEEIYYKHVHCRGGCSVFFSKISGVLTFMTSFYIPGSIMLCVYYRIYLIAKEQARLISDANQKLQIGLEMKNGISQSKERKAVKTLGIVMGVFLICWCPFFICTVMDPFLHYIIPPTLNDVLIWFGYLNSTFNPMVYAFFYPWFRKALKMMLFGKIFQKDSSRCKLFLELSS
#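 test system = CHO RD-HGA16 cells bearing hTAAR1 | replication = singlicate | controls = DMSO-only wells and EC80 β-PEA-stimulated wells | reagent = EC80 β-phenethylamine stimulus | read-out basis = percent inhibition of PEA-evoked calcium signal, max/basal emission ratio | schedule = seeding 17-24 h prior, 75-min 37 °C, 30-min RT dye loading | signal = kinetic Fluo-8 calcium fluorescence measurement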
# TAAR1 agonist: human TAAR1 agonists, primary screen, Fluo-8 calcium fluorescence, CHO RD-HGA16 cells | Trace amine-associated receptor 1 (Homo sapiens), Q96RJ0 | vehicle wells 0%, saturating PEA agonist 100% | activation, % at 3 µM | 360,000 compounds, 0.99% hits;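 active means activation above the mean activation of all test compounds in the run plus 3 SD, cut at about 38% in these data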
#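 test system = CHO RD-HGA16 cells carrying human TAAR1 plus Gα16 | schedule = 17-24 h seeding, 75 min 37 °C dye, 30 min RT | compound dosing = 3 µM single concentration | control set = DMSO and PEA EC100 | replicates = n 1 | signal = Fluo-8 fluorescence, 5 s baseline then 140 s kinetic read | measure = percent activation vs PEA EC100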
# Starred values were filed as active, the others as inactive; · = no result given. In the library only some 4% were active in any assay of this set; here they are far more common.
SMILES,CHO parental Ca,OX1R antag-1,OX1R antag-2,TAAR1 antagonist,TAAR1 agonist
COc1cccc(C(c2nnnn2Cc2ccccc2)N2CCC3(CC2)C(=O)NCN3c2ccccc2)c1OC (stereo not drawn),·,·,·,53.6*,8.1
CC(=O)OC1C(=O)OCC23CCC4(C)OC4C2OC2CC(OC(=O)C=CC=CC(=O)OCCC1C)C3(C)C21CO1 (stereo not drawn),·,·,·,64.8*,12.2
COC(=O)C1=C(c2ccc(F)cc2OCc2ccccc2)C[C@@H]2CC[C@H]1N2C(=O)NCc1cccc(C(F)(F)F)c1,-16.9,24.7,22.3,38.9,8.7
COC(=O)c1ccc(N2CCN(C)CC2)c([N+](=O)[O-])c1,-16.6,-22.2,44.5*,11.1,1.4
CCC(=NCCN1CCCCC1)c1c(O)n(C)c(=O)n(C)c1=O,7.7,-14.1,23.5,-7.5,2.2
CC1CN=C(NC(C)c2ccccc2)S1 (stereo not drawn),-17.1,-13.0,8.9,-5.8,5.4
CCC(=NCCOc1ccc(Cl)cc1)c1c(O)n(C)c(=O)n(C)c1=O,50.1*,53.6*,19.4,26.6,13.9
Cc1nc2cc([N+](=O)[O-])ccc2c(=O)n1-c1ccccc1[N+](=O)[O-],-8.9,-18.9,53.1*,8.4,1.8
Cc1ccc(OC(=O)N(C)C[C@H]2OCc3cnnn3CCCC(=O)N([C@H](C)CO)C[C@H]2C)cc1,·,·,·,-36.9,3.0
COC12C(COC(N)=O)C3=C(C(=O)C(C)=C(N)C3=O)N1CC1C2N1C (stereo not drawn),-5.5,3.8,56.7*,-3.0,0.4
COc1ccc2c(c1)CC1(CN2C)C(=O)NC(=O)N(CCc2ccccc2)C1=O (stereo not drawn),-15.6,-19.0,10.1,8.5,3.7
CC[n+]1c(/C=C/C=C/c2ccc(N(C)C)cc2)sc2ccccc21,33.2*,42.4,75.0*,-4.8,1.4
CCC(=NCCc1c[nH]c2ccccc12)c1c(O)n(C)c(=O)n(C)c1=O,43.8*,19.6,26.7,49.5*,13.4
NC(=O)c1cc(N2CC2)c([N+](=O)[O-])cc1[N+](=O)[O-],1.5,5.2,73.6*,-7.4,0.9
CC(=NCCc1ccccc1)c1c(O)n(C)c(=O)n(C)c1=O,-15.4,0.4,6.2,-25.5,43.0*
CCOC(=O)c1cccc(C2=C(CNC(=O)c3ccc([N+](=O)[O-])cc3)[C@H]3CC[C@@H](C2)N3Cc2ccccc2)c1,·,·,·,-11.5,2.4
COc1ccc(-n2nnnc2C(CCSC)N2CCC(n3c(=O)[nH]c4ccccc43)CC2)cc1 (stereo not drawn),·,·,·,55.1*,13.8
CCCCn1c(=O)c(C(=O)Nc2ccccc2C)c(O)c2ccccc21,8.6,-8.5,14.1,·,·
COc1ccc(C(c2nnnn2-c2ccc3c(c2)OCCO3)N2CCC(n3c(=O)[nH]c4ccccc43)CC2)cc1 (stereo not drawn),·,·,·,58.9*,20.4
CC1CCCN(CC(=O)c2ccc(Cl)c(Cl)c2)C1 (stereo not drawn),-5.9,10.3,7.1,6.1,41.8*
COc1ccc(C(=O)OCC2CN2c2cccc([N+](=O)[O-])c2)cc1 (stereo not drawn),·,·,·,6.5,1.6
Cc1cc(C)cc(-n2c(C)cc(/C=C3\C(=O)NC(=O)N(C)C3=O)c2C)c1,-21.8,-27.7,14.2,-16.1,38.0*
O=c1[nH]c2ccccc2n1C1CCN(C(CCc2ccccc2)c2nnnn2-c2ccc3c(c2)OCCO3)CC1 (stereo not drawn),·,·,·,55.0*,7.2
COc1ccc(CC2NCC(O)C2OC(C)=O)cc1 (stereo not drawn),·,·,·,25.4,1.3
CSCCC(c1nnnn1-c1ccc2c(c1)OCCO2)N1CCC2(CC1)C(=O)NCN2c1ccccc1 (stereo not drawn),·,·,·,53.5*,16.9
Cc1c(N=Nc2c(O)[nH]c(=S)[nH]c2=O)c(=O)n(-c2ccccc2)n1C,-9.2,1.8,76.6*,23.9,-2.4
O=C1NCN(c2ccccc2)C12CCN(C(c1ccccc1OC(F)(F)F)c1nnnn1-c1ccc3c(c1)OCCO3)CC2 (stereo not drawn),·,·,·,-9.3,2.8
CN1C2(C)c3ccccc3C1(c1ccccc1)c1ccccc12,·,·,·,-15.3,2.2
